Here are results for 37 sequences from the EternaBench riboswitch data.

This data set relates to MS2 coat protein. Put plainly: apparent Kd, MS2 coat protein; higher = weaker binding; RNA-MaP array. Summed up:
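For each design, the apparent Kd is the median of binding-curve fits across its clusters. Designs measured on fewer than 10 clusters were dropped. The RNAs were transcribed from sequenced DNA templates on an Illumina sequencing chip and incubated at room temperature, with or without input ligand, with fluorescently labeled MS2 coat protein at 1.5 nM to 3 μM.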

Setting [1] is: designed as: ON switch for flavin mononucleotide, no ligand.
Where [2] appears, read: ligand present: flavin mononucleotide, designed as: ON switch for flavin mononucleotide.
Where [3] appears, read: designed as: OFF switch for flavin mononucleotide, no ligand.
The mark [4] stands for this setting: ligand present: flavin mononucleotide, designed as: OFF switch for flavin mononucleotide.
The mark [5] stands for this setting: designed as: ON switch for tryptophan, no ligand.
The mark [6] stands for this setting: ligand present: tryptophan, designed as: ON switch for tryptophan.

A word on the apparent Kd: it is the concentration giving half-maximal binding under the conditions of the assay.

For “UUGAGACAACACCCAACAUGAGGAUCACCCAUGUCACCGAGAGAGGAUAUGCACGAGUAGGUCCAGCAGAAGGCUCUAUGUCAA”, the “apparent Kd” value was 115 nM under setting [1] and 15.9 nM under setting [2].
The matching figures for “CACAACGGUAGUUAGGAUAUCCAUAUGCGUACAUGAGGAUCACCCAUGUAAUUACAGAAAUGAUAGGAGAAGGAACGCAUCCGAAA”: 33.3 nM and 21 nM.
For the sequence “AUUCCAAUAGGAUAUACAUGAGGAUCACCCAUGUGAUGAGCCCGUAAGACAGACGUCAGUAGAAGGAUUAGGAA”, the “apparent Kd” value by setting is: under setting [3], 24.5 nM; under setting [4], 31.7 nM.
For “UAAGCGUUAGGAUAUACAAAACGAAGAAAGUGAUUCAGAAUACAUGAGGAUCACCCAUGUAGAAGGAACGGGUA”, the “apparent Kd” value reads like this: under setting [3], 17.7 nM; under setting [4], 24.2 nM.
As to “AGGCGGGUAGGAUAUACCUUGUUCCUAGUAUCCAGUCGAGGACAUGAGGAUCACCCAUGUAGAAGGACCCAUUC”, the “apparent Kd” value reads like this: under setting [3], 30.9 nM; under setting [4], 36.5 nM.
“UUUUACAUGAGGAUCACCCAUGUGCGGCGCCGAGGACCGGUACGGCCGCCACUCGCAUGGGCAUGCCGCGAUAUCAUUCCUGAAC”: the “apparent Kd” value is, setting by setting: under setting [5], 96.2 nM; under setting [6], 103 nM.
In the case of “AUAAAACGAGUGCAGGAUAUUCCGUCGCGCACAUGAGGAUCACCCAUGUCAAUUGGGCAUCGUACGAAGAAGGGCAAAUACCAGCG”, the “apparent Kd” value was determined as 116 nM under setting [1] and 76.4 nM under setting [2].
In the same order, the values of “AACAUGGAUCAAGGAUAUGCAAAGCGCUCGAUAAACAUGAGGAUCACCCAUGUGGCAGUCACAACGCAGAAGGUGACUAUAAUA” are 29.9 nM and 19.3 nM.
Turning to “GCAAAGUAAGAAGGAUAUGCGUCCGGUGAACAACAACGCGAUCGAACAUGAGGAUCACCCAUGUCGCAGAAGGUCUGAGAAUUC”, the “apparent Kd” value stood at 27.4 nM under setting [3] and 40.3 nM under setting [4].
Take “CGACGUCACGUGAGGAUAUGAUUGCUGCAAAUCAGUCAGAAGGCACAUGAGGAUCACCCAUGUCACCAAUACGA”: the “apparent Kd” value under setting [3] stood at 7.15 nM and the “apparent Kd” value under setting [4] was found to be 10.3 nM.
The matching figures for “AACGAAUGAGGAUAUACAUGAGGAUCACCCAUGUGAAAGGGAGGUUGAAGAUUUGACAGUAGAAGGCAUAUGAC”: 94.2 nM and 80 nM.
On to “UCAUUUUUCACGGCCGCCACUUCAAGGUCCUGAGGCUGGGCAACACAUGAGGAUCACCCAUGUCGAAGGACCGGGUGAAGCUACC”, for which the “apparent Kd” value under setting [5] amounted to 114 nM and the “apparent Kd” value under setting [6] worked out at 183 nM.
For the sequence “UGAACGUCAAGGCAGGAUAUUCUCAAGACAACAUGAGGAUCACCCAUGUUACAACGAUAAAUGAUGAAGAAGGGCCAGGGAUCAUA”, the “apparent Kd” value came out at 11.8 nM under setting [1] and 6.33 nM under setting [2].
Turning to “UUGCAAGUAGGAUAUAGUAGCGAAUACAUGAGGAUCACCCAUGUAGCCAGUGUAUUGCUUCUAGAAGGACUUCUCC”, the “apparent Kd” value under setting [3] was 29.3 nM and the “apparent Kd” value under setting [4] stood at 34.9 nM.
“GCCAGUGUCUAGGAUAUCACGCCGCGUUGCAGGUGAGAAGGAGACACAUGAGGAUCACCCAUGUGUCCGAUAGG”: the “apparent Kd” value is 7.12 nM under setting [3] and 9.49 nM under setting [4].
In the same order, the values of “UUUACAUGAGGAUCACCCAUGUUCCCUUGUGACACGUUUUUCAGAAGGACAGGCAUAAUUUGGAUGUAGGAUAUGAAUUAGUGC” are 24.9 nM and 21.9 nM.
The matching figures for “UGGAACAGUGUAAGGAUAUGGUACAAAAUAAACUCCCAGAAGGUACAUGAGGAUCACCCAUGUUAAUAAGACAA”: 13.7 nM and 13.6 nM.
As for “GCGGGUUACCCAGAAUGAGAAACAUGAGGAUCACCCAUGUAGAAGGAUAUAGAGUCUUGGUCUGCCUAGAAGGUCUAUAAUUGA”, the “apparent Kd” value was 20.5 nM under setting [3] and 19.9 nM under setting [4].
The matching figures for “GAUCGCAUCGUGAGGAUAUGAAAUGCCACUCAAAUACAGAAGGCACAUGAGGAUCACCCAUGUCUAGACAAGAG”: 25.9 nM and 64.9 nM.
In the same order, the values of “UCAGCUAGACAGGAUAUAGAGAAUCAAGAACAGCUAGAAGGGUCAACAUGAGGAUCACCCAUGUGGUGGUACUG” are 477 nM and 445 nM.
“GAAGCUCGCGAUGAUACCAGCUCGACUGAUAACAUGAGGAUCACCCAUGUUGUGCGCCCUAGCCCUUGGCAGCAUGACAUAUUCG”: the “apparent Kd” value (designed as: ON switch for theophylline, no ligand) turned out to be 110 nM and the “apparent Kd” value (ligand present: theophylline, designed as: ON switch for theophylline) came out at 71.1 nM.
Consider “GGAUCGCGAGGAUAUACAUGAGGAUCACCCAUGUUUACUCACACAUUUUUAUUCUUCCGUAGAAGGCGCGCAAG”, for which the “apparent Kd” value reads like this: under setting [3], 5.52 nM; under setting [4], 5.4 nM.
As for “GCUCGUUGCAUGGAUACCAGUUGAUAGGCCGCCUCCGGAUACAUGAGGAUCACCCAUGUCAACCCUUGGCAGCCACCCAAUAGGG”, the “apparent Kd” value (designed as: OFF switch for theophylline, no ligand) is 9.36 nM and the “apparent Kd” value (ligand present: theophylline, designed as: OFF switch for theophylline) was found to be 18.1 nM.
As to “UCCCGACAUGAGGAUCACCCAUGUCCAUUGUCGGUCGAGAGUAAGGAUAUAGAUAAUCAGGAGAACUAGAAGGUACUGUUAGCG”, the “apparent Kd” value was 530 nM under setting [3] and 164 nM under setting [4].
The matching figures for “ACACAUGAGGAUCACCCAUGUCGUGAGAGCUCAGUCGUGCGUUAGGAUAUCAUUCUGUUAGUGUUUGAGAAGGAACGGGUAACC”: 50.1 nM and 43.3 nM.
“CCUGUAGACCCGACAUGAGGAUCACCCAUGUGUAGUUAUGGUAGAAGGUCGUACUGAACACACUCGAAGGAUAUACCCUUAUAC”: the “apparent Kd” value is, setting by setting: under setting [1], 13.9 nM; under setting [2], 13.3 nM.
Turning to “UGUUUACAUGAGGAUCACCCAUGUGUUAUCGUAUUAGGAUAUGCAUGACGAUGAUUUUCGGCAGAAGGAAUGCGCA”, the “apparent Kd” value came out at 439 nM under setting [1] and 101 nM under setting [2].
For “GAUAAGGAAGGAUAUACAAAGGAACAAAUACACAUUCUAAAACAUGAGGAUCACCCAUGUAGAAGGACCAACAA”, the “apparent Kd” value is, setting by setting: under setting [3], 6.97 nM; under setting [4], 6.83 nM.
On to “GGAAUGUAAGGAUAUACCCGUAAGGUAGGGAUCGCAUCGGCGUAGAAGGUACAUGAGGAUCACCCAUGUUCAGC”, for which the “apparent Kd” value is 7.78 nM under setting [3] and 7.97 nM under setting [4].
On to “ACCUAGAGAUAGAAGGUUUAUAUGACCCUACAUGAGGAUCACCCAUGUUGUGGUAUUAUUCGUGAAAAGGAUAUAUCCCGUGAC”, for which the “apparent Kd” value under setting [1] amounted to 7.6 nM and the “apparent Kd” value under setting [2] is 7.52 nM.
Regarding “CAAAUAUAGUCAGGAUAUGUUCGAAAGGGUGCACAUGAGGAUCACCCAUGUCAUAAGACACUAGCACAGAAGGGACCCGAGAGA”, the “apparent Kd” value runs as follows: under setting [3], 149 nM; under setting [4], 141 nM.
As to “CAACAUGAGGAUCACCCAUGUGGAGGUCCCGUUACCGGCGGAUAGGAUAUGGAACGCAGCGAAAACCAGAAGGAUCUAUAGGAC”, under setting [4], the “apparent Kd” value came out at 112 nM.
With “UAAGCACAUGAGGAUCACCCAUGUGAGGAUAUGAGUGUCGGUCGAGAAGAGCGUCCAAUCAGAAGGCACAGGAU”, the “apparent Kd” value worked out at 12.9 nM under setting [3] and 11.6 nM under setting [4].
In the same order, the values of “AUGUUCGAACAUGAGGAUCACCCAUGUGAACCUCAUAAACGUAGAAGGCGACCGAGUUUAUGGGUCGAGGAUAUACCUCGAGAA” are 334 nM and 554 nM.
On to “AGUCAAGAGUAGAAGGGUGGAAAUUCGGUCGACACAGGAUAUACUUCAGGAGCCAGAAGACAAUAACAUGAGGAUCACCCAUGU”, for which the “apparent Kd” value reads like this: under setting [1], 14.1 nM; under setting [2], 9.27 nM.
In the same order, the values of “UGAAUGCACCAGAAGGCUGGAAGAGUAUUUAACAGAGGAUAUGGAACAUAAAGAUCACAUGAGGAUCACCCAUGUACACAUAAC” are 34.5 nM and 11.1 nM.
With “UAAAUUCGAGGAUAUACGAGCCUCUUGAGCUGCCACGAAGCACAUGAGGAUCACCCAUGUAGAAGGCGACGGAU”, the “apparent Kd” value runs as follows: under setting [3], 12.2 nM; under setting [4], 19.9 nM.
